# Screens: PubChem, Sanford-Burnham Center for Chemical Genomics
# Rows were chosen to be rich in hits. Some 2.3% of all compounds tested hit in one or more screens of this group.
# SKN-1 inh = C. elegans SKN-1 inhibition. C. elegans VP596 Pgst-4::GFP/RFP ratio, acrylamide-induced, 24 h. inhibition, % at 21.8 µM. hit rate 0.49% among 360,000;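 active = interference check ratio from 0.5 to 1.5 plus GFP to RFP signal ratio inhibition reaching or exceeding a fixed threshold, cut at about 30% in these data, passing the limit was not always enough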
# MT1-MMP act inh = blocks activation of human MT1-MMP. hit rate 0.061% among 360,000. HT1080 RFP-PRO-GFP cells, GFP/RFP ratio fluorescence, overnight; percent of plate control window, DMSO zero. P50281. GFP/RFP ratio change, % at 20 µM;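 active = GFP/RFP ratio change of at least 30% with cell ATP level not reduced by more than half and red fluorescence within 50% of control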
#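 Assay system: HT1080 cells carrying an RFP-PRO-GFP reporter | Dosing: Single dose of 20 µM compound, 1% DMSO final | Incubation: Cells overnight before dosing, compound overnight, 37 °C, 5% CO2 | Evaluation: GFP/RFP fluorescence ratio | Control set: DMSO and RFP-L50D-GFP cell wells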
# ATG4B inhibitor = inhibitors of human ATG4B cysteine protease; Q9Y4P1; ATG4B cleavage of LC3-PLA2, NBD-HPC fluorescence, 1 h; inhibition, % at 8.33 µM; hit rate 0.51% among 340,000; in the data active = inhibition above about 40%
# Target sequence (Q9Y4P1 whole entry, looked up): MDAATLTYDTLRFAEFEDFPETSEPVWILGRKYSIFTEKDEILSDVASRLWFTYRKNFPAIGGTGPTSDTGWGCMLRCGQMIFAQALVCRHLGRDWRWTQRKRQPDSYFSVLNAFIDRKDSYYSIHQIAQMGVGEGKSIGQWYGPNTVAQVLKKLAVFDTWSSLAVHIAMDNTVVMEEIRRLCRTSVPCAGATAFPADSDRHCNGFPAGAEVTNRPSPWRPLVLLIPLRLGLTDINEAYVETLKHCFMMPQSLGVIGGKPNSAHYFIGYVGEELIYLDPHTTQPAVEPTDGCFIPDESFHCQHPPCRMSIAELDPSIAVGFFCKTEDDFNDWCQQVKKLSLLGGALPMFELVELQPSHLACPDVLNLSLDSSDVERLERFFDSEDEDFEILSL
# MPTP inh = blocks calcium-induced mitochondrial swelling; isolated mouse mitochondria, Ca2+ swelling absorbance, 30 min; inhibition, % at 10 µM; hit rate 1.4% among 360,000; AID 602449;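 active = inhibition of 50% or more, scaled per plate between neutral and stimulator controls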;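 note: 0% = DMSO wells given calcium and 100% = 1 mM EGTA wells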
# Rh123 counter = mitochondrial membrane potential, counter-screen | shares compounds with MPTP inh | AID 624504 | isolated mitochondria, Rhodamine 123 fluorescence | hit rate 78% among 5,000 | inhibition, % at 10 µM; in the data active = inhibition above about 22%;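 note: 0% = DMSO vehicle and 100% = positive control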
# MPTP swell DR = dose response confirmation of mitochondrial permeability transition pore inhibitors | IC50, µM | AID 651561 | isolated mitochondria swelling, absorbance | hit rate 58% among 780 | shares compounds with MPTP inh; in the data active = IC50 below about 20 µM
# MPTP counter DR = counter-screen for mitochondrial permeability transition pore inhibitors, dose response. shares compounds with MPTP inh. isolated mitochondria counterscreen, fluorescence read-out. IC50, µM. hit rate 49% among 780. AID 651564; in the data active = IC50 below about 80 µM
# * hit, by the source's call; i = inactive; . = not tested or not shown.
SMILES,SKN-1 inh,MT1-MMP act inh,ATG4B inhibitor,MPTP inh,Rh123 counter,others
O=C(NCc1ccc2c(c1)OCO2)c1cc(-c2cc(Cl)ccc2O)n[nH]1,-6,6,-1,64*,62*,
C[C@@H]1CN([C@H](C)CO)C(=O)c2cc(NC(=O)Nc3ccc(F)cc3)ccc2O[C@@H](C)CCCCO[C@H]1CN(C)S(=O)(=O)c1cccs1,5,8,.,0,.,
COC1=CC(=O)OC(c2cccc(C#N)c2)C1 (stereo unspecified),-4,6,.,1,.,
O=C(CCc1ccc(O)c(O)c1)N/N=C/c1ccc2c(c1)OCO2,-5,-1,-1,-1,.,
NS(=O)(=O)c1ccc(NC(=S)NC2CCCCC2)cc1,-4,2,-2,-1,.,
O=C(CC1OC(=O)c2ccccc21)NNC(=O)c1ccc(F)cc1 (stereo unspecified),0,-2,-7,-2,.,
Cc1cccc(NC(=O)c2c([N+](=O)[O-])c(C(C)(C)C)nn2C)c1,12,-2,2,3,.,
CCN(C[C@H]1N[C@@](Cc2ccccc2)(C(=O)OC)[C@H]2C(=O)N(C)C(=O)[C@@H]12)C(C)=O,10,-4,-4,1,.,
O=C(Nc1ccc(Br)cc1)c1cc([N+](=O)[O-])cc([N+](=O)[O-])c1,-2,5,-1,102*,86*,
CC(C)N(Cc1nccn1C)C(=O)c1cc(COc2ccc3ncccc3c2)on1,10,-7,6,26,.,
COC(=O)c1ccc2c(c1)C(C)(C)C(/C=C/c1ccccc1O)=[N+]2C,87,93,8,75*,-22,
Cc1c(C#N)c(O)n(C)c(=O)c1N=Nc1ccc(S(N)(=O)=O)cc1,17,6,-3,0,.,
N#C/C(=N\Nc1ccc(S(=O)(=O)N2CCCCCC2)cc1)C(N)=S,1,-1,-7,96*,91*,
C=C(C)COc1ccc2c(C)c(CC(=O)OC)c(=O)oc2c1C,1,2,-5,75*,59*,
COc1ccccc1C(CC(=O)O)NS(=O)(=O)c1ccc2c(c1)N(C(C)=O)CC(C)O2 (stereo unspecified),7,3,6,-1,.,
Fc1cccc(NC(=S)NCCc2ccccc2)c1,8,5,5,71*,87*,
COCCCNCCOCCOc1ccc(Cl)cc1C(C)(C)C,-14,-1,2,61*,-15,MPTP swell DR=4.3*;MPTP counter DR=>80
N#C/C(=C(/O)c1ccc(-c2cccc([N+](=O)[O-])c2)o1)c1nc2ccccc2s1,2,-4,-5,98*,69*,
O=C1c2ccccc2C(Nc2cccc(C(F)(F)F)c2)N1Cc1ccco1 (stereo unspecified),2,-3,-3,63*,33*,
O=C(Nc1cccc(Cl)c1)ON1CCCCC1,7,1,.,5,.,
CCn1c(=O)n(CC(=O)NCC2CCCO2)c(=O)c2c3c(sc21)COC(C)(C)C3 (stereo unspecified),13,0,0,-3,.,
COc1ccc(-c2cc(C(=O)Nc3sc4c(c3C#N)CCCC4)c3ccccc3n2)cc1,9,-3,-1,-9,.,
CC(C)(C)C1CCC2(CC1)C(C#N)=C(SCC(=O)NC1CCCCC1)NC(=O)C2C#N (stereo unspecified),6,7,18,79*,88*,
CCCCc1ccc(-n2nnnc2SCC(=O)Nc2cc(OC)c([N+](=O)[O-])cc2C)cc1,3,3,-2,64*,53*,
O=C(COc1ccc(Cl)cc1)OCC(=O)c1ccc[nH]1,-12,0,0,0,.,
SMILES,SKN-1 inh,MT1-MMP act inh,ATG4B inhibitor,MPTP inh,Rh123 counter,others
O=C(/C=C/c1ccc(O)c(O)c1)c1ccccc1O,13,-8,-12,73*,63*,
COC(=O)c1sccc1NC(=O)Nc1cccc([N+](=O)[O-])c1,7,-3,-5,24,.,
O=[N+]([O-])c1cccc(NC(=S)NCCc2ccccc2)c1,-1,2,39,95*,96*,
Cc1ccc(-n2cc3c(-c4cccc(Br)c4)nnc(C)c3n2)cc1,75,-101,14,54*,2,MPTP swell DR=i;MPTP counter DR=29*
Cc1nn(S(=O)(=O)c2ccccc2)c(C)c1S(=O)(=O)N1CCC(C)CC1,21,1,1,-2,.,
Fc1cc(Br)ccc1NC(=S)Nc1ccccc1,-10,0,9,92*,93*,
CCOC(=O)c1cnc2ccc(OCC)cc2c1NCc1ccccc1OC,22,-21,4,85*,99*,
COc1ccc(OC)c(NC(=O)c2cc(-c3cc(Cl)ccc3O)n[nH]2)c1,-5,4,11,85*,61*,
S=C(NCCCc1ccccc1)Nc1ccc(Cl)cc1,8,4,0,97*,91*,
O=c1c2ccccc2nc(N/N=C/c2c(O)ccc3ccccc23)n1O,4,0,8,52*,-19,
O=C(O)c1ccc2ncc(NC(=O)c3ccc(F)cc3)c(=O)n2c1,-4,0,-1,0,.,
Cc1ccc(CNC(=O)CCNS(=O)(=O)c2cccc3nsnc23)cc1,7,-1,-2,-2,.,
Cc1c(/C=N/NC(=O)c2ccccc2O)c2ccccn2c1C(=O)c1ccc(F)cc1,4,-5,-3,98*,56*,
S=C(NCc1cccnc1)Nc1ccc(Oc2ccccc2)cc1,2,5,5,69*,60*,
COC(=O)[C@@]12C[C@@H](CC(=O)NCc3ccc(OC)c(OC)c3)C(=O)N(Cc3ccccc3)C1=CCC(C)(C)C2,-13,-1,.,-1,.,
N#C/C(=C\c1ccc(-c2ccccc2Cl)o1)C(=O)Nc1nc2ccccc2s1,9,-2,36,74*,43*,
Oc1[nH]c2ccccc2c1N=Nc1ccccn1,6,2,-4,-1,.,
CCOC(=O)C1=C(C(=O)OCC)N(CC2CCCCC2)CCC1=O,14,3,-4,2,.,
Cc1ccc(-n2c(C)cc(C3=NNC(=NC4CC4)SC3)c2C)cc1C,19,4,19,79*,83*,
O=C(CSc1nc(-c2ccccc2)nn1C(=O)c1ccccc1)Nc1cccc([N+](=O)[O-])c1,18,1,-6,50*,47*,
CN(C)Cc1c(C(=O)N/N=C/c2cccc(OCc3ccccc3)c2)nnn1-c1nonc1N,24,3,-1,65*,80*,
CCOC(=O)C(Cc1ccc(NC(C)=O)cc1)N1C(=O)c2ccccc2C1=O (stereo unspecified),0,-3,-5,-1,.,
CCOC(=O)c1c(NC(=O)C(NCCN(C)C)c2ccccc2)sc2c1CCCC2 (stereo unspecified),6,-2,0,81*,-11,
C=C(c1ccccc1)c1ccccc1N,-9,-1,-10,-1,.,
Cc1ccc(NCC(=O)Nc2ccc(Br)cc2)cc1F,5,1,-8,60*,70*,
CCOCCCNCc1ccc(OC)cc1,-19,0,13,-1,.,
CC1CCC(C(C)C)C(OC(=O)Cn2c(-c3ccc(Cl)cc3)[n+](C)c3ccccc32)C1 (stereo unspecified),-20,-14,19,54*,79*,
Cc1nc(Cc2nnc(SC(C)C(=O)Nc3ccccc3)o2)cs1 (stereo unspecified),-10,0,.,-1,.,
